The subject of experiment [1] is Acinetobacter baumannii. As to the kind of experiment: Bactericidal activity against Acinetobacter baumannii ATCC BAA 747 at >16 mg/liter after 2 hrs by time-kill study. Type of experiment: functional, organism-based.
The subject of experiment [2] is Acinetobacter baumannii. Put plainly: Antibacterial activity against Acinetobacter baumannii ATCC BAA 747 after 24 hrs by modified broth macrodilution method. Type of experiment: functional. Particulars: ATCC BAA 747, 24 h. The procedure, abridged: (§1)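 Ca-MHB broth macrodilution per modified CLSI method, with serial twofold aminoglycoside dilutions and about 5 x 10^5 CFU/ml final inoculum from isolates subcultured twice on 5% blood agar. MIC was the lowest concentration with no visible growth after 24 h at 35°C in ambient air. Run in duplicate and repeated on at least one separate day.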

Experiment [3] concerns Pseudomonas aeruginosa. As to the kind of experiment: Ratio of Cmax to MIC for Pseudomonas aeruginosa ATCC 27853 in PK/PD model at 2000 mg administered every 24 hrs. The class given is functional.
Experiment [4] relates to Acinetobacter baumannii. As to the kind of experiment: Bactericidal activity against Acinetobacter baumannii ATCC BAA 747 assessed as concentration to achieve 50% of the maximal kill rate for the bacterial population by time-kill study. The class given is functional. The procedure, abridged: (§2)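 24-h time-kill data at a baseline inoculum of 10^7 CFU/ml were fitted to a mathematical model of a heterogeneous population. The fit ran in two steps. Growth rate (Kg) and maximal population size came from placebo control experiments. Those estimates were then held fixed while the kill-function parameters (maximal kill rate, concentration for 50% of maximal kill) were fitted to all active-treatment data together.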

Experiment [5] concerns Acinetobacter baumannii. Put plainly: Bactericidal activity against Acinetobacter baumannii ATCC BAA 747 assessed as growth rate constant for the bacterial population by time-kill study. The class given is functional. The method, boiled down: as §2
In experiment [6] the test system is Acinetobacter baumannii. As to the kind of experiment: Bactericidal activity against Acinetobacter baumannii ATCC BAA 747 assessed as maximum population size by time-kill study. The class given is functional. The procedure, abridged:
as §2

Experiment [7] relates to Acinetobacter baumannii. Put plainly: Bactericidal activity against Acinetobacter baumannii ATCC BAA 747 assessed as maximal kill rate constant for the bacterial population by time-kill study. Type of experiment: functional. The method, boiled down: as §2
Experiment [8] concerns Pseudomonas aeruginosa. Put plainly: Ratio of Cmax to MIC for Pseudomonas aeruginosa ATCC 27853 in PK/PD model at 1500 mg administered every 12 hrs. Type of experiment: functional.
The test system of experiment [9] is Pseudomonas aeruginosa. As to the kind of experiment: Bactericidal activity against Pseudomonas aeruginosa ATCC 27853 assessed as maximal kill rate constant for the bacterial population by time-kill study. The class given is functional, organism-based. The method, boiled down:
(§3)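 Parameters were fitted by mathematical modeling to 24 h time-kill data with gentamicin at 0 to 32 mg/liter and a baseline inoculum of 10^7 CFU/ml. Intrinsic growth rate (Kg) and maximal population size came from placebo controls. Kill-function parameters were then fitted to all active-treatment data simultaneously.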

Experiment [10] relates to Pseudomonas aeruginosa. As to the kind of experiment: Antibacterial activity against Pseudomonas aeruginosa ATCC 27853 after 24 hrs by modified broth macrodilution method. Type of experiment: functional, organism-based. The method, boiled down:
as §1

Experiment [11] deals with Pseudomonas aeruginosa. As to the kind of experiment: Bactericidal activity against Pseudomonas aeruginosa ATCC 27853 assessed as maximum population size by time-kill study. The class given is functional, organism-based. The procedure, abridged: as §3
The test system of experiment [12] is Pseudomonas aeruginosa. Put plainly: Bactericidal activity against Pseudomonas aeruginosa ATCC 27853 assessed as concentration to achieve 50% of the maximal kill rate for the bacterial population by time-kill study. The class given is functional, organism-based. The method, boiled down:
as §3

Experiment [13] has as its system Pseudomonas aeruginosa. As to the kind of experiment: Bactericidal activity against Pseudomonas aeruginosa ATCC 27853 assessed as growth rate constant for the bacterial population by time-kill study. Type of experiment: functional, organism-based. The method, boiled down:
as §3

≈ marks a conversion by molar mass, not a printed value. Calls of active or inactive are those of the source.

Consider `NCC[C@H](O)C(=O)N[C@@H]1C[C@H](N)[C@@H](O[C@H]2O[C@H](CN)[C@@H](O)[C@H](O)[C@H]2O)[C@H](O)[C@H]1O[C@H]1O[C@H](CO)[C@@H](O)[C@H](N)[C@H]1O` [AMIKACIN], for which the outcome in the experiment with Acinetobacter baumannii [1] was Active. Moreover, the MBC – broadly, the smallest concentration meeting the test's criterion for killing – against Acinetobacter baumannii [2] stood at 8 µg/mL (≈ 13.7 µM). The MIC (usually the smallest concentration in the dilution series that meets the test's criterion for growth inhibition) against Acinetobacter baumannii [2] amounted to 4 µg/mL (≈ 6.83 µM). In addition, the Ratio in the experiment on Pseudomonas aeruginosa [3] turned out to be 20; with Pseudomonas aeruginosa [8] it was 13. Besides, the C50k with Acinetobacter baumannii [4] amounted to 1.56 mg/L. In addition, the Activity was found to be 0.55 h⁻¹ in the experiment on Acinetobacter baumannii [5], 6.62 ×10⁸ CFU/ml in the experiment on Acinetobacter baumannii [6] and 27.81 h⁻¹ in the experiment with Acinetobacter baumannii [7].

For the molecule GENTAMICIN, the Activity amounted to 4.68 h⁻¹ in the experiment on Pseudomonas aeruginosa [9], 9.8 ×10⁸ CFU/ml with Pseudomonas aeruginosa [11] and 0.48 h⁻¹ with Pseudomonas aeruginosa [13]. Further, the Ratio with Pseudomonas aeruginosa [3] amounted to 30; in the experiment on Pseudomonas aeruginosa [8], 36. Moreover, in the experiment with Pseudomonas aeruginosa [10], the MBC was found to be 2 µg/mL. This molecule yielded an MIC against Pseudomonas aeruginosa [10] of 2 µg/mL. In addition, the C50k in the experiment with Pseudomonas aeruginosa [12] came out at 0.72 mg/L.

The values are drawn from ChEMBL document CHEMBL1275535, “Pharmacodynamic modeling of aminoglycosides against Pseudomonas aeruginosa and Acinetobacter baumannii: identifying dosing regimens to suppress resistance development” (2008).
